Results: ChEMBL document CHEMBL1123468, “Synthesis and antiviral activity of (E)-5-(2-bromovinyl)uracil and (E)-5-(2-bromovinyl)uridine” (1986)
Values after ≈ are worked out from the molar mass of the structure shown.

How the values were obtained:
E6SM [1] = test: The compound was tested for its antiviral activity against vaccinia virus in E6SM cell culture; format: functional; conditions: Homo sapiens
In short: (§1)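 Virus-induced cytopathogenicity in cell culture, scored microscopically. The value is the minimum concentration that cuts viral cytopathogenicity by 50%. Normal cell morphology was also checked microscopically at up to 400 μg/mL.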

E6SM [2] = test: The concentration required to reduce the cytopathogenicity of HSV-1 (KOS) in E6SM cell culture by 50% in presence of 4 ug/m concentrations of 6-aminothymine; format: functional; conditions: Homo sapiens
In short: (§2)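 E6SM cultures were infected with HSV-1 strain KOS. 6-Aminothymine or benzylacyclouridine was present in the medium together with the test compound. The value is the minimum concentration giving 50% reduction of viral cytopathogenicity, scored by the earlier-described cytopathogenicity inhibition procedure.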

E6SM [3] = test: The concentration required to reduce the cytopathogenicity of HSV-1 (KOS) in E6SM cell culture by 50% in presence of absence of concentrations of 6-aminothymine; format: functional; conditions: Homo sapiens
HeLa [4] = test: The compound was tested for its antiviral activity against HSV-1 (KOS) virus in HeLa cell line; format: functional; conditions: Homo sapiens; in short: as §1
HEp-2 = test: The compound was tested for its antiviral activity against HSV-1 (KOS) virus in HEp-2M cell line; format: functional; conditions: Homo sapiens; in short: as §1
PRK = test: The compound was tested for its antiviral activity against HSV-1 (KOS) virus in PRK cell line; format: functional; conditions: Oryctolagus cuniculus
In short: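 Primary rabbit kidney cells infected with HSV-1 (KOS). The value is the minimum concentration that cuts viral cytopathogenicity by 50%. Cytotoxicity was judged as microscopically detectable alteration of cell morphology at up to 400 μg/mL.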

E6SM [5] = test: The compound was tested for its antiviral activity against vesicular stomatitis virus in E6SM cell culture; format: functional; conditions: Homo sapiens; in short: as §1
E6SM [6] = test: The concentration required to reduce the cytopathogenicity of HSV-1 (KOS) in E6SM cell culture by 50% in presence of 10 ug/mL concentrations of benzylacyclouridine; format: functional; conditions: Homo sapiens
In short: (§3)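 E6SM cells infected with HSV-1 (KOS), with 6-aminothymine or benzylacyclouridine added to the medium at the stated concentration. The value is the minimum concentration that reduces viral cytopathogenicity by 50%.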

HeLa [7] = test: The concentration required to reduce the cytopathogenicity of HSV-1 (KOS) in HeLa cell culture by 50% in presence of absence concentrations of 6-aminothymine; format: functional; conditions: Homo sapiens
E6SM [8] = test: The concentration required to reduce the cytopathogenicity of HSV-1 (KOS) in E6SM cell culture by 50% in presence of absence of concentrations of benzylacyclouridine; format: functional; conditions: Homo sapiens
[9] = The concentration required to reduce the cytopathogenicity of HSV-1 (KOS) in PRK cell culture by 50% in presence of 100 ug/mL concentrations of 6-aminothymine; format: functional; conditions: Oryctolagus cuniculus
In short: (§4)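 The cells were primary rabbit kidney (PRK) cultures infected with HSV-1 strain KOS, with 6-aminothymine co-present in the medium. The value is the minimum inhibitory concentration that reduces viral cytopathogenicity by 50%, using the previously described cytopathogenicity inhibition method.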

HeLa [10] = test: The concentration required to reduce the cytopathogenicity of HSV-1 (KOS) in HeLa cell culture by 50% in presence of 20 ug/m concentrations of 6-aminothymine; format: functional; conditions: Homo sapiens
E6SM [11] = test: The concentration required to reduce the cytopathogenicity of HSV-1 (KOS) in E6SM cell culture by 50% in presence of 100 ug/mL dThd; format: functional; conditions: Homo sapiens
In short: (§5)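 E6SM cells infected with HSV-1 (KOS), with dThd added to the culture medium at the stated concentration. The value is the minimum concentration that reduces viral cytopathogenicity by 50%.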

E6SM [12] = test: The concentration required to reduce the cytopathogenicity of HSV-1 (KOS) in E6SM cell culture by 50% in absence of dThd; format: functional; conditions: Homo sapiens; in short: as §5
E6SM [13] = test: The compound was tested for its antiviral activity against HSV-2 (196) virus in E6SM cell culture; format: functional; conditions: Homo sapiens; in short: as §1
[14] = The concentration required to reduce the cytopathogenicity of HSV-1 (KOS) in PRK cell culture by 50% in presence of 20 ug/mL concentrations of 6-aminothymine; format: functional; conditions: Oryctolagus cuniculus; in short: as §4
E6SM [15] = test: The compound was tested for its antiviral activity against HSV-1 (KOS) virus in E6SM cell culture; format: functional; conditions: Homo sapiens; in short: as §1
E6SM [16] = test: The compound was tested for its antiviral activity against HSV-1 (F) virus in E6SM cell culture; format: functional; conditions: Homo sapiens; in short: as §1
E6SM [17] = test: The compound was tested for its antiviral activity against HSV-1 (KOS) virus in E6SM cell line; format: functional; conditions: Homo sapiens; in short: as §1
E6SM [18] = test: The compound was tested for its antiviral activity against HSV-2 (G) virus in E6SM cell culture; format: functional; conditions: Homo sapiens; in short: as §1
M21 = test: The compound was tested for its antiviral activity against HSV-1 (KOS) virus in M-21 (GM137) cell line,; format: functional; conditions: Homo sapiens; in short: as §1
E6SM [19] = test: The concentration required to reduce the cytopathogenicity of HSV-1 (KOS) in E6SM cell culture by 50% in presence of 30 ug/mL dThd; format: functional; conditions: Homo sapiens
In short: (§6)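 Thymidine (dThd) was added to the E6SM culture medium alongside the test compound, and cells were infected with HSV-1 strain KOS. The endpoint is the minimum inhibitory concentration that reduces viral cytopathogenicity by 50%. The cytopathogenicity inhibition procedure follows the earlier-described method.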

E6SM [20] = test: The concentration required to reduce the cytopathogenicity of HSV-1 (KOS) in E6SM cell culture by 50% in presence of 300 ug/mL dThd; format: functional; conditions: Homo sapiens; in short: as §6
E6SM [21] = test: The concentration required to reduce the cytopathogenicity of HSV-1 (KOS) in E6SM cell culture by 50% in presence of 50 ug/mL concentrations of benzylacyclouridine; format: functional; conditions: Homo sapiens; in short: as §2
T-21 (LR) = test: The compound was tested for its antiviral activity against HSV-1 (KOS) virus in T-21 (LR) cell line; format: functional; conditions: Homo sapiens; in short: as §1
Vero = test: The compound was tested for its antiviral activity against HSV-1 (KOS) virus in vero cell line; format: functional; conditions: Chlorocebus sabaeus; in short: as §1
E6SM [22] = test: The concentration required to reduce the cytopathogenicity of HSV-1 (KOS) in E6SM cell culture by 50% in presence of 10 ug/mL dThd; format: functional; conditions: Homo sapiens; in short: as §5
HSF (VGS) = test: The compound was tested for its antiviral activity against HSV-1 (KOS) virus in HSF (VGS) cell line; format: functional; conditions: Homo sapiens; in short: as §1
E6SM [23] = test: The concentration required to reduce the cytopathogenicity of HSV-1 (KOS) in E6SM cell culture by 50% in presence of 100 ug/mL concentrations of 6-aminothymine; format: functional; conditions: Homo sapiens; in short: as §3
HeLa [24] = test: The concentration required to reduce the cytopathogenicity of HSV-1 (KOS) in HeLa cell culture by 50% in presence of 4 ug/m concentrations of 6-aminothymine; format: functional; conditions: Homo sapiens
HeLa [25] = test: The concentration required to reduce the cytopathogenicity of HSV-1 (KOS) in HeLa cell culture by 50% in presence of 100 ug/m concentrations of 6-aminothymine; format: functional; conditions: Homo sapiens
E6SM [26] = test: The compound was tested for its antiviral activity against TK-HSV-1 (B2006) virus in E6SM cell culture; format: functional; conditions: Homo sapiens; in short: as §1
[27] = The concentration required to reduce the cytopathogenicity of HSV-1 (KOS) in PRK cell culture absence concentrations of 6-aminothymine; format: functional; conditions: Oryctolagus cuniculus
Mo = test: The compound was tested for its antiviral activity against HSV-1 (KOS) virus in MO cell line; format: functional; conditions: Homo sapiens; in short: as §1
E6SM [28] = test: The concentration required to reduce the cytopathogenicity of HSV-1 (KOS) in E6SM cell culture by 50% in presence of 3 ug/mL dThd; format: functional; conditions: Homo sapiens; in short: as §5
E1 SM = test: The compound was tested for its antiviral activity against HSV-1 (KOS) virus in E1SM cell line; format: functional, Homo sapiens; in short: as §1
BSC-1 = test: The compound was tested for its antiviral activity against HSV-1 (KOS) virus in BS-C-1A cell line; format: functional, Cercopithecidae; conditions: Chlorocebus aethiops; in short: as §1
[29] = The concentration required to reduce the cytopathogenicity of HSV-1 (KOS) in PRK cell culture by 50% in presence of 40 ug/mL concentrations of 6-aminothymine; format: functional; conditions: Oryctolagus cuniculus; in short: as §4
E6SM [30] = test: The compound was tested for its antiviral activity against HSV-2 (Lyons) virus in E6SM cell culture; format: functional; conditions: Homo sapiens; in short: as §1
E6SM [31] = test: The concentration required to reduce the cytopathogenicity of HSV-1 (KOS) in E6SM cell culture by 50% in presence of 1 ug/mL dThd; format: functional; conditions: Homo sapiens; in short: as §5
BALB/3T3 = test: The compound was tested for its antiviral activity against HSV-1 (KOS) virus in BALB/3T3 cell line; conditions: Mus musculus
E6SM [32] = test: The concentration required to reduce the cytopathogenicity of HSV-1 (KOS) in E6SM cell culture by 50% in presence of 20 ug/m concentrations of 6-aminothymine; format: functional; conditions: Homo sapiens; in short: as §3
E6SM [33] = test: The compound was tested for its antiviral activity against HSV-1 (McIntyre) virus in E6SM cell culture; format: functional; conditions: Homo sapiens; in short: as §1

## O=c1[nH]c(=O)n([C@@H]2O[C@H](CO)[C@@H](O)[C@H]2O)cc1/C=C/Br
E6SM [1]
  MIC50: > 400 µg/mL
E6SM [2]
  MIC50: 3 µg/mL
E6SM [3]
  MIC50: 4 µg/mL
HeLa [4]
  MIC50: 0.4 µg/mL (≈ 1.15 µM)
HEp-2
  MIC50: 150 µg/mL (≈ 430 µM)
PRK
  MIC50: 7 µg/mL (≈ 20 µM)
E6SM [5]
  MIC50: > 400 µg/mL
E6SM [6]
  MIC50: 4 µg/mL
HeLa [7]
  MIC50: 0.2 µg/mL
E6SM [8]
  MIC50: 4 µg/mL
[9]
  MIC50: 10 µg/mL
HeLa [10]
  MIC50: 0.4 µg/mL
E6SM [11]
  MIC50: > 400 µg/mL
E6SM [12]
  MIC50: 7 µg/mL (≈ 20 µM)
E6SM [13]
  MIC50: > 400 µg/mL
[14]
  MIC50: 10 µg/mL
E6SM [15]
  MIC50: 4 µg/mL (≈ 11.5 µM)
E6SM [16]
  MIC50: 7 µg/mL (≈ 20 µM)
E6SM [17]
  MIC50: 4 µg/mL (≈ 11.5 µM)
E6SM [18]
  MIC50: > 400 µg/mL
M21
  MIC50: 4 µg/mL (≈ 11.5 µM)
E6SM [19]
  MIC50: > 400 µg/mL
E6SM [20]
  MIC50: > 400 µg/mL
E6SM [21]
  MIC50: 10 µg/mL
T-21 (LR)
  MIC50: 10 µg/mL (≈ 28.6 µM)
Vero
  MIC50: > 400 µg/mL
E6SM [22]
  MIC50: 70 µg/mL
HSF (VGS)
  MIC50: 1 µg/mL (≈ 2.86 µM)
E6SM [23]
  MIC50: 4 µg/mL
HeLa [24]
  MIC50: 0.4 µg/mL
HeLa [25]
  MIC50: 1 µg/mL
E6SM [26]
  MIC50: > 200 µg/mL
[27]
  MIC50: 10 µg/mL (≈ 28.6 µM)
Mo
  MIC50: > 400 µg/mL
E6SM [28]
  MIC50: 4 µg/mL
E1 SM
  MIC50: 1 µg/mL (≈ 2.86 µM)
BSC-1
  MIC50: > 400 µg/mL
[29]
  MIC50: 10 µg/mL
E6SM [30]
  MIC50: > 400 µg/mL
E6SM [31]
  MIC50: 7 µg/mL
BALB/3T3
  MIC50: > 400 µg/mL
E6SM [32]
  MIC50: 3 µg/mL
E6SM [33]
  MIC50: 2 µg/mL (≈ 5.73 µM)
